Test results: ChEMBL document CHEMBL4152320, “Discovery and development of novel salicylate synthase (MbtI) furanic inhibitors as antitubercular agents” (Eur J Med Chem, 2018)
Calls of active or inactive are those of the source. The calls are words filed in the database; no cut-off is given here.

Assays:
[1] = system: Mycobacterium tuberculosis variant bovis BCG; test: Inhibition of Mycobacterium bovis BCG salicylate synthase assessed as reduction in mycobactin production after 15 days
Outline: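 M. bovis BCG grown in 7H9, subcultured in chelated Sauton's, diluted 1:1000 into chelated Sauton's with sub-lethal compound concentrations; 15 days at 37 °C. Pelleted cells extracted in ethanol overnight, 0.1 M FeCl3 in ethanol added until colour stable, 1 h room temperature; mycobactins isolated and quantified.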

[2] = system: Mycobacterium tuberculosis variant bovis BCG; test: Inhibition of Mycobacterium bovis BCG salicylate synthase assessed as removal of iron after 15 days by CAS assay
Outline: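 Same BCG culture in chelated Sauton's with compound, 15 days at 37 °C. Supernatant mixed 1:1 with Universal CAS solution, 10 min room temperature, A630 read; siderophore units = (Ar − As)/Ar × 100, Ar being blank medium with CAS.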

O=C(O)c1ccc(-c2ccc([N+](=O)[O-])cc2)o1
inhibition [1]: Active
inhibition [2]: Dose-dependent effect
